In brackets after ≈: the same amount, converted by molar mass.

Data set [1] relates to Mycobacterium tuberculosis. The data set can be described thus: Antitubercular activity against Mycobacterium tuberculosis H37Rv after 30 days by agar microdilution method. The format is functional. The procedure, abridged: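 Compound dissolved in DMSO; two-fold dilutions added to Middlebrook 7H10 with OADC in slanted tubes, preincubated 24 h at 37 °C. Tubes then streaked with 5 × 10⁵ bacilli of H37Rv harvested from L–J culture into 0.85% saline with 0.05% Tween-80. Incubated 30 days at 37 °C. MIC is the lowest concentration giving complete inhibition of colonies, judged against drug-free control tubes.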

Data set [2] is described as follows: Chemical stability of the compound in HCl at […] assessed as compound remaining after 3 hrs by HPLC analysis. The format is physicochemical. Particulars: HCl solution; read-out: Stability. In a few lines:
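Compound held in 0.1N HCl (gastric pH) at ambient temperature for up to 3 h and analysed by HPLC on a CN column (250 mm × 4 mm, 5 µm) at 25 ± 3 °C with PDA detection. Intact parent was followed by its peak, and degradation products by their retention times.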

A short description of data set [3]: Cytotoxicity against mouse BMDM after 48 hrs by MTS assay. Type of data set: cell-based. The procedure, abridged:
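Mouse bone-marrow cells were flushed into DMEM with 10% FBS, 15% L-929 conditioned supernatant and non-essential amino acids. They were plated at 10⁵/well and cultured 5 days at 37 °C, 5% CO₂, with medium changed every 3rd day. Graded compound concentrations were added in antibiotic-free FBS-DMEM for 48 h. MTS was added for 2 h and A490 read, with DMSO wells taken as 100% survival.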
In general terms: Formazan colour is commonly taken as a measure of viable cells.

The nature of data set [4]: Selectivity index, ratio of IC50 for mouse BMDM to MIC for Mycobacterium tuberculosis H37Rv. The format is functional. In a few lines: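 Bone-marrow cells flushed with DMEM containing 10% FBS, 15% L-929 conditioned supernatant and non-essential amino acids. Seeded at 10⁵/well and grown 5 days, medium changed every 3rd day. Compounds added in antibiotic-free FBS-DMEM for 48 h. MTS added for 2 h, A490 read, DMSO wells taken as 100%. IC50 divided by H37Rv MIC.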

The subject of data set [5] is Mycobacterium tuberculosis. The data set can be described thus: Antitubercular activity against drug-susceptible Mycobacterium tuberculosis clinical isolate2 after 30 days by agar microdilution method. Type of data set: functional.
The subject of data set [6] is Mycobacterium tuberculosis. Briefly: Antitubercular activity against Mycobacterium tuberculosis H37Rv infected in swiss mouse assessed as increase mouse survival at 100 mg/kg, po qd for 28 days measured on day 40 relative to control. Type of data set: functional. In a few lines:
(§1)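 Outbred female Swiss mice (18–20 g) infected i.v. via lateral vein with 10⁷ CFU H37Rv; groups of 10 formed next day. Test compound given as aqueous suspension at 100 mg/kg, INH at 25 mg/kg; placebo given to infected controls. All dosing oral, daily for 28 days. Mean survival time and % survivors scored at days 30 and 40; lung bacillary load per g determined on day 30.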

Data set [7] relates to Mycobacterium tuberculosis. Briefly: Antitubercular activity against Mycobacterium tuberculosis H37Rv infected in swiss mouse assessed as increase in mean survival time at 100 mg/kg, po qd for 28 days measured on day 40. Type of data set: functional. The procedure, abridged:
as §1

A further data set has as its system Vero. Briefly: Cytotoxicity against african green monkey Vero cells after 24 hrs by MTS assay. The format is cell-based. The settings on record: Chlorocebus sabaeus. The procedure, abridged:
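Vero cells were seeded at 10,000/well in DMEM with antibiotics and 10% FBS and left to adhere overnight at 37 °C, 5% CO₂. […] MTS was then added for 2 h and A490 read, with DMSO wells taken as 100% survival.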

Data set [8] relates to Mycobacterium tuberculosis. The data set can be described thus: Antitubercular activity against Mycobacterium tuberculosis H37Rv infected in swiss mouse assessed as increase mouse survival at 100 mg/kg, po qd for 28 days measured on day 30 relative to control. Type of data set: functional. The procedure, abridged:
as §1

Data set [9] has as its system Mycobacterium tuberculosis. The data set can be described thus: Antitubercular activity against Mycobacterium tuberculosis H37Rv infected in swiss mouse assessed as decrease in bacilli load in lungs at 100 mg/kg, po qd for 28 days measured on day 30. The format is functional. In a few lines: as §1
The test system of data set [10] is Mycobacterium tuberculosis. Briefly: Antitubercular activity against Mycobacterium tuberculosis H37Rv infected in mouse BMDM assessed as reduction in intracellular CFU at 5 times MIC after 4 weeks relative to control. Type of data set: functional. Further details: scale not given: the % may be the effect or the level left. The procedure, abridged: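 Murine bone-marrow macrophages cultured 5 days, then infected 3 h with 5 × 10⁶ H37Rv in antibiotic-free DMEM/10% FBS. Extracellular bacteria washed off, and compound added at 5× MIC. After 4 days at 37 °C, 5% CO₂, cells lysed with 0.1% saponin. Lysates serially diluted in saline and plated on 7H11; colonies counted after 4 weeks at 37 °C.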

The test system of data set [11] is Mycobacterium tuberculosis. The data set can be described thus: Antitubercular activity against drug-susceptible Mycobacterium tuberculosis clinical isolate1 after 30 days by agar microdilution method. Type of data set: functional.
Data set [12] can be described thus: Selectivity index, ratio of IC50 for african green monkey Vero cells to MIC for Mycobacterium tuberculosis H37Rv. The format is functional. In a few lines:
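Vero cells seeded at 10,000/well in DMEM with antibiotics and 10% FBS, allowed to adhere overnight (37 °C, 5% CO₂). […] MTS added for 2 h, absorbance read at 490 nm, with DMSO wells taken as 100% survival. IC50 divided by H37Rv agar MIC.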

Data set [13] deals with Mycobacterium tuberculosis. The data set can be described thus: Antitubercular activity against Mycobacterium tuberculosis H37Rv infected in swiss mouse assessed as increase in mean survival time at 100 mg/kg, po qd for 28 days measured on day 30. Type of data set: functional. The procedure, abridged:
as §1

For data set [14], the system named is Mycobacterium tuberculosis. The data set can be described thus: Antitubercular activity against Mycobacterium tuberculosis H37Rv infected in swiss mouse assessed as increase in mean survival time at 25 mg/kg, po qd for 28 days measured on day 30 relative to control. Type of data set: functional. The procedure, abridged: as §1
The subject of data set [15] is Mycobacterium tuberculosis. Briefly: Antitubercular activity against Mycobacterium tuberculosis H37Rv infected in swiss mouse assessed as increase in mean survival time at 25 mg/kg, po qd for 28 days measured on day 40. The format is functional. The procedure, abridged:
as §1

Data set [16] deals with Mycobacterium tuberculosis. Briefly: Antitubercular activity against Mycobacterium tuberculosis H37Rv infected in swiss mouse assessed as increase mouse survival at 25 mg/kg, po qd for 28 days measured on day 40 relative to control. The format is functional. The procedure, abridged: as §1
Data set [17] relates to Mycobacterium tuberculosis. The data set can be described thus: Antitubercular activity against Mycobacterium tuberculosis H37Rv infected in swiss mouse assessed as increase mouse survival at 25 mg/kg, po qd for 28 days measured on day 30 relative to control. Type of data set: functional. In a few lines: as §1

Consider `COc1cc(COc2ccc(C(O)C3CC3)cc2)ccc1OCCN1CCCCC1` (stereo not drawn), for which, in data set [1], it took 6.25 µg/mL (≈ 15.2 µM) to inhibit growth (MIC).
For `OC(c1ccc(OCc2cccc(OCCN3CCCCC3)c2)cc1)C1CC1` (stereo not drawn), the lowest concentration to inhibit growth in [1] (MIC) was 6.25 µg/mL (≈ 16.4 µM).
For the molecule `COc1cc(COc2ccc(C(=O)C3CC3)cc2)ccc1OCCN(C(C)C)C(C)C`, the MIC – broadly, the lowest concentration that inhibits growth of the organism – in [1] was greater than 12.5 µg/mL.
On the same count and under the same terms, with `O=C(c1ccc(OCc2ccc(OCCN3CCCCC3)cc2)cc1)C1CC1` the figure was 12.5 µg/mL (≈ 32.9 µM).
Regarding `OC(c1ccc(OCc2ccc(OCCN3CCCCC3)cc2)cc1)C1CC1` (stereo not drawn), in data set [2], the remaining at 3 h is less than 70%. Besides, the IC50 (in data set [3]; with Vero) was greater than 50 µg/mL in each case. Moreover, the Selectivity Index in data set [4] and in [12] was greater than 10 each time. For the same molecule, the MIC was greater than 12.5 µg/mL in data set [5], 3.12 µg/mL (≈ 8.18 µM) in data set [1] and greater than 12.5 µg/mL in [11]. In addition, the results for the survival at 100 mg/kg in [6] and in [8] were 25% and 50%, respectively. The MST in data set [7] amounted to 31.62; in data set [13] it was 27.5. The Activity in data set [9] worked out at 9 ×10⁷ /g; in data set [10], 98%.
Turning to `OC(c1ccc(OCc2ccc(Br)cc2)cc1)C1CC1` (stereo not drawn), in [1], the MIC was 6.25 µg/mL (≈ 18.8 µM). Further, in [10], the Activity was 88%. In data set [13], the MST was 23.37.
Consider `CN(C)CCOc1ccc(COc2ccc(C(O)C3CC3)cc2)cc1` (stereo not drawn), for which the IC50 (in data set [3]; in the data set with Vero) was greater than 50 µg/mL throughout. In addition, the Selectivity Index in data set [4] and in [12] was greater than 10 throughout. The molecule also came in with an MIC in data set [1] of 3.12 µg/mL (≈ 9.14 µM). For the same molecule, the Activity in [10] is 80%. The MST in [13] turned out to be 12.85.
In turn, `O=C(c1ccc(OCc2cccc(OCCN3CCCCC3)c2)cc1)C1CC1` gave a minimal inhibitory concentration (MIC) in [1] of 12.5 µg/mL (≈ 32.9 µM).
In data set [1], `CN(C)CCOc1ccc(COc2ccc(C(=O)C3CC3)cc2)cc1` returned an MIC greater than 12.5 µg/mL.
On the same count and under the same terms, next, `CCCCN(CCCC)CCOc1ccc(C(=O)C2CC2)cc1`: greater than 12.5 µg/mL; `O=C(c1ccc(OCc2ccc(Br)cc2)cc1)C1CC1`: 6.25 µg/mL (≈ 18.9 µM).
With `NNC(=O)c1ccncc1` [ISONIAZID], the MST in [14] is on record as 30; in data set [15], 40. Further, the survival at 25 mg/kg in data set [16] and in data set [17] was 100% in each case.
In turn, `O=C(c1ccc(OCc2cccc([N+](=O)[O-])c2)cc1)C1CC1` showed an MIC in [1] of 6.25 µg/mL (≈ 21 µM).
On the same count and under the same terms, next, `COc1cc(COc2ccc(C(=O)C3CC3)cc2)ccc1OCCN1CCOCC1`: 6.25 µg/mL (≈ 15.2 µM).
The same measure, in the same setting: with `COc1cc(COc2ccc(C(O)C3CC3)cc2)cc(OC)c1OC` (stereo not drawn) the figure was 12.5 µg/mL (≈ 36.3 µM); with `COc1cc(COc2ccc(C(=O)C3CC3)cc2)cc(OC)c1OC`, greater than 12.5 µg/mL.
Consider `OC(c1ccc(OCc2ccc(OCc3ccccc3)cc2)cc1)C1CC1` (stereo not drawn), for which the IC50 (in [3]; in the data set on Vero) was greater than 50 µg/mL each time. In addition, the Selectivity Index in data set [4] and in data set [12] was greater than 10 in each case. In addition, it took 3.12 µg/mL (≈ 8.66 µM) to inhibit growth in data set [1] (MIC). Also, in data set [10], the Activity came to 54%.
Consider `COc1cc(COc2ccc(C(=O)C3CC3)cc2)ccc1OCCN1CCCCC1`, for which the minimum inhibitory concentration (MIC) in data set [1] was greater than 12.5 µg/mL.
On to `OC(c1ccc(OCc2ccc(OCCN3CCOCC3)cc2)cc1)C1CC1` (stereo not drawn), for which the 50% inhibitory concentration (IC50) (in [3]; in the data set on Vero) was greater than 50 µg/mL in each case. Moreover, the Selectivity Index in [4] and in data set [12] was greater than 10 each time. In addition, inhibition of growth in [1] (MIC) required 3.12 µg/mL (≈ 8.14 µM). For the same molecule, the Activity in [10] amounted to 89%.
For the molecule `CC(C)N(CCOc1ccc(COc2ccc(C(=O)C3CC3)cc2)cc1)C(C)C`, in data set [1], the MIC was 12.5 µg/mL (≈ 31.6 µM).
Take `O=C(c1ccc(OCc2ccc(OCc3ccccc3)cc2)cc1)C1CC1`: the IC50 (in data set [3]; in the data set with Vero) was greater than 50 µg/mL throughout. For the same molecule, the Selectivity Index in data set [4] and in data set [12] was greater than 10 in each case. This molecule displayed an MIC in data set [1] of 1.56 µg/mL (≈ 4.35 µM). Also, the Activity in data set [10] was 0%.
Turning to `CC(C)N(CCOc1ccc(COc2ccc(C(O)C3CC3)cc2)cc1)C(C)C` (stereo not drawn), the minimal inhibitory concentration (MIC) in data set [1] stood at 12.5 µg/mL (≈ 31.4 µM).
Still for that read-out and setting: next, `COc1cc(COc2ccc(C(O)C3CC3)cc2)ccc1OCCN(C(C)C)C(C)C` (stereo not drawn): greater than 12.5 µg/mL; `O=C(c1ccc(OCc2cccc(Br)c2)cc1)C1CC1`: 12.5 µg/mL (≈ 37.7 µM).
Still for that read-out and setting: with `O=C(c1ccc(OCc2ccc(OCCN3CCOCC3)cc2)cc1)C1CC1` the figure was 6.25 µg/mL (≈ 16.4 µM).
Same read-out and setting: with `O=[N+]([O-])c1cccc(COc2ccc(C(O)C3CC3)cc2)c1` (stereo not drawn) the figure was 6.25 µg/mL (≈ 20.9 µM).
`CCCCN(CCCC)CCOc1ccc(C(O)C2CC2)cc1` (stereo not drawn): the MIC in [1] amounted to 12.5 µg/mL (≈ 39.1 µM).
Same read-out and setting: next, `COc1cc(COc2ccc(C(O)C3CC3)cc2)ccc1OCCN1CCOCC1` (stereo not drawn): 12.5 µg/mL (≈ 30.2 µM); `OC(c1ccc(OCc2cccc(Br)c2)cc1)C1CC1` (stereo not drawn): 12.5 µg/mL (≈ 37.5 µM).

For the origin of these results see ChEMBL document CHEMBL1629520, “Synthesis and optimization of antitubercular activities in a series of 4-(aryloxy)phenyl cyclopropyl methanols” (Eur J Med Chem, 2010).
